The structures appear in SMILES notation.

Data set [1] in a line: Neuroprotective activity in oligomeric amyloid beta peptide-induced human MC65 cells assessed as cell viability by MTT assay. It counts as functional, cell-based. The gist of the method:
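Protection against Aβ oligomer-induced toxicity in MC65 cells, reported as EC50 (median effective concentration).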

Data set [2] in a line: Cytotoxicity against human MC65 cells by MTT assay. It counts as cell-based. Conditions: read-out: TC50 (the source's name). The gist of the method: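 MC65 cells kept with tetracycline in the medium to suppress C99 production, so the cells survive and compound toxicity alone is measured. Reported as TC50 (median toxic concentration).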
A short description of data set [3]: Drug uptake in CD1 mouse plasma at 5 mg/kg, po daily for 75 days. It counts as ADME, organism-based. Also noted: dose 5 mg/kg, route oral. The gist of the method:
(§1)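 CD1 mice received 5 mg/Kg by oral gavage once daily for 75 days (four treated, two untreated). Compound in tissues and plasma was quantified by a previously reported procedure and expressed in µM as mean ± standard deviation (n = 4).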

Data set [4] can be described thus: Drug uptake in CD1 mouse brain at 5 mg/kg, po daily for 75 days. Conditions: read-out: Drug uptake. Set-up: dose 5 mg/kg, route oral. It counts as ADME, organism-based. The gist of the method:
as §1

Data set [5] can be described thus: Drug uptake in CD1 mouse liver at 5 mg/kg, po daily for 75 days. It counts as ADME, organism-based. Also noted: dose 5 mg/kg, route oral. Conditions: read-out: Drug uptake. The gist of the method: as §1
For data set [6], the system named is Mus musculus. In words: Toxicity in CD1 mouse assessed as effect on aspartate aminotransferase activity at 5 mg/kg, po daily for 75 days. Conditions: in vivo, 1800 h. Also noted: dose 5 mg/kg, route oral. It counts as organism-based. The gist of the method: (§2)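 After 75 days of daily oral gavage at 5 mg/kg, mice were sacrificed and blood was drawn from the heart into a heparinized syringe. Plasma was separated at once by centrifugation at 10,000 x g for 5 min. ALT and AST activities were measured with a commercial kit and compared between control and treated mice.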

Data set [7] deals with Mus musculus. In words: Toxicity in CD1 mouse assessed as effect on alanine transaminase activity at 5 mg/kg, po daily for 75 days. It counts as organism-based. Set-up: dose 5 mg/kg, route oral. Conditions: in vivo, 1800 h. The gist of the method: as §2
Data set [8] relates to Mus musculus. The data set can be described thus: Toxicity in CD1 mouse assessed as effect on locomotion at 5 mg/kg, po daily for 75 days by Versamax chamber test. It counts as organism-based. Set-up: dose 5 mg/kg, route oral. Conditions: in vivo, 1800 h. The gist of the method:
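After 75 days of daily 5 mg/Kg oral gavage, control and treated mice were acclimatized for 15 min in a Versamax chamber, then their movements were monitored. Measures were clockwise and counter-clockwise activity, total distance, rest time, and vertical and horizontal activity, compared against control.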

Data set [9] is described as follows: Drug uptake in CD1 mouse kidney at 5 mg/kg, po daily for 75 days. It counts as ADME, organism-based. Set-up: dose 5 mg/kg, route oral. Conditions: read-out: Drug uptake. The gist of the method:
as §1

Data set [10] in a line: Drug uptake in CD1 mouse pancreas at 5 mg/kg, po daily for 75 days. It counts as ADME, organism-based. Set-up: dose 5 mg/kg, route oral. Conditions: read-out: Drug uptake. The gist of the method: as §1
For data set [11], the system named is Lung. The data set can be described thus: Drug uptake in CD1 mouse lung at 5 mg/kg, po daily for 75 days. Conditions: in vivo, 1800 h. It counts as ADME, organism-based. Also noted: dose 5 mg/kg, route oral. The gist of the method:
as §1

For `COc1cc(NCCCN)c2nccc(C)c2c1`, the EC50 in [1] worked out at 17600 nM. For the same molecule, the CC50 in data set [2] was > 50000 nM.

As to `COc1cc(NCc2ccc(O)cc2)c2nccc(C)c2c1`, the EC50 in [1] turned out to be 2620 nM. For the same molecule, the CC50 in data set [2] was 20500 nM.

In the case of `COc1cc(NCc2nccs2)c2nccc(C)c2c1Oc1cccc(C(F)(F)F)c1`, the EC50 in data set [1] amounted to 2390 nM. Moreover, the CC50 in data set [2] amounted to 20300 nM.

Consider `COc1cc(NCc2ccc(O)cc2)c2nccc(C)c2c1Oc1cccc(C(F)(F)F)c1`, for which the concentration at 1800 h in data set [3] amounted to 4.5 µM; in [4] it was 24.4 µM; in [5] it was 7.1 µM; in data set [9] it was 16.1 µM; in data set [10] it was 26.5 µM. In addition, in data set [1], the EC50 is 120 nM. In addition, the Activity entry in data set [6], in [7] and in [8] was “Non-toxic” throughout. Besides, the CC50 in data set [2] was 1380 nM. Also, in data set [11], the Drug uptake result is on record as “NotTraceable”.

Turning to `COc1cc(CNc2cc(OC)c(Oc3cccc(C(F)(F)F)c3)c3c(C)ccnc23)cc(OC)c1O`, in data set [1], the EC50 was 480 nM. The CC50 in data set [2] came to 2910 nM.

For the molecule `COc1cc(NCc2cc3ccccc3o2)c2nccc(C)c2c1Oc1cccc(C(F)(F)F)c1`, the EC50 in data set [1] is 460 nM. Further, in data set [2], the CC50 is > 50000 nM.

For `COc1cc(NCc2ccc(-c3ccccc3)s2)c2nccc(C)c2c1Oc1cccc(C(F)(F)F)c1`, the EC50 in data set [1] amounted to 390 nM. In addition, the CC50 in data set [2] worked out at 14500 nM.

As to `COc1cc(NCc2cccc3cccnc23)c2nccc(C)c2c1Oc1cccc(C(F)(F)F)c1`, the EC50 in data set [1] turned out to be 190 nM. In data set [2], the CC50 was > 50000 nM.

As for `COc1cc(NCCC(N)=O)c2nccc(C)c2c1Oc1cccc(C(F)(F)F)c1`, the EC50 in data set [1] amounted to 500 nM. Also, the CC50 in data set [2] was > 50000 nM.

For the molecule `COc1cc(NC(=O)c2ccco2)c2nccc(C)c2c1Oc1cccc(C(F)(F)F)c1`, the EC50 in [1] turned out to be 3470 nM. The CC50 in data set [2] was > 50000 nM.

As to `Cc1ccnc2c(NCc3ccc(O)cc3)cc(O)c(Oc3cccc(C(F)(F)F)c3)c12`, the CC50 in data set [2] is 3310 nM.

Turning to `COc1cc(NCCCN)c2nccc(C)c2c1Oc1cccc(F)c1`, in [1], the EC50 amounted to 600 nM. Moreover, the CC50 in [2] was 7280 nM.

As for `COc1cc(NCc2ccc(O)cc2)c2nccc(C)c2c1Oc1cccc(F)c1`, the EC50 in data set [1] stood at 700 nM. For the same molecule, the CC50 in data set [2] turned out to be 2600 nM.

For `COc1cc(NCCCN)c2nccc(C)c2c1Oc1ccccc1`, the EC50 in [1] came to 420 nM. The CC50 in data set [2] worked out at 8160 nM.

In the case of `COc1cc(NCc2ccc(O)cc2)c2nccc(C)c2c1Oc1ccccc1`, the EC50 in data set [1] turned out to be 530 nM. The CC50 in data set [2] was found to be 4010 nM.

Take `COc1cc(NCCCN)c2nccc(C)c2c1Oc1cccc(C(F)(F)F)c1`: the EC50 in [1] stood at 150 nM. In addition, the CC50 in data set [2] is 2100 nM.
